Activity calls are given as the source filed them.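 Rule for the calls: active = inhibition of 30% or more at any tested concentration; inactive = the rest.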
What follows are molecules tested against M1-family alanyl aminopeptidase PfA-M1 (Plasmodium falciparum 3D7) (assay: PfM1AAP aminopeptidase inhibitors, dose response, biochemical, QFRET, H-Leu-NHMec substrate, set 2 (AID 602213)). Details: recombinant PfM1AAP, H-Leu-NHMec fluorogenic cleavage.
Summary of the method: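 Material – recombinant P. falciparum M1 alanyl aminopeptidase · Amount – PfM1AAP enzyme at 5 µg/mL final · Buffer or medium – 50 mM Tris pH 7.5 with 2 mM CoCl2, 2% DMSO · Schedule – 90 min reaction at room temperature · Signal – fluorescence at 370/460 nm · Read-out basis – % inhibition of NHMec release and IC50 from 4-parameter fit (0/100 fixed)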

| IC50 | Structure (SMILES) |
| --- | --- |
| 2.26 µM | O=C(NCc1ccccc1)C1CCN(S(=O)(=O)c2ccc(Br)s2)CC1 |
| 14.6 µM | O=C(NCc1ccc(Cl)cc1)C1CCN(S(=O)(=O)c2ccc(Br)s2)CC1 |
| 5.05 µM | O=C(NCc1ccc(F)cc1)C1CCN(S(=O)(=O)c2ccc(Br)s2)CC1 |
| 1.54 µM | O=C(NCc1ccc2c(c1)OCO2)C1CCN(S(=O)(=O)c2ccc(Br)s2)CC1 |

Same assay, conditions: recombinant PfM1AAP, H-Leu-NHMec fluorogenic cleavage; at 100 µM (top of the series)

| inhibition | Structure (SMILES) |
| --- | --- |
| inactive | CC[C@H](C)[C@H](NC(=O)c1ccc(C(C)(C)C)cc1)C(=O)NCc1ccc(Cl)cc1 |
| inactive | CC[C@H](C)[C@H](NC(=O)c1ccc(C(C)(C)C)cc1)C(=O)NCc1ccc2c(c1)OCO2 |
| inactive | CC[C@H](C)[C@H](NS(=O)(=O)c1ccc(Br)s1)C(=O)NCc1ccc2c(c1)OCO2 |
| inactive | CC[C@H](C)[C@H](NS(=O)(=O)c1ccc(Br)s1)C(=O)NCc1ccc(Cl)cc1 |

Reference: PubChem BioAssay AID602213 (Southern Research Specialized Biocontainment Screening …, 2012)
